Data set [1] concerns SiHa. Kind of data set: Cytotoxicity against human SiHa cells measured after 48 hrs by MTT assay. In kind it is functional, cell-based. An outline of the steps:
(§1)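 Seeded at 7x10^3 cells/well and allowed 24 h to attach. Compounds added at final 0 to 200 μM and incubated 48 h. Viability read by MTT. IC50 taken as the concentration giving 50% growth inhibition; mean ± SD, N = 4.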
On the technique in general: Formazan colour is commonly taken as a measure of viable cells.

Data set [2] has as its system MCF7. Kind of data set: Cytotoxicity against human MCF7 cells measured after 48 hrs by MTT assay. Conditions: MCF7, 48 h. In kind it is functional, cell-based. The procedure, abridged: as §1
A short description of data set [3]: Cytotoxicity against human SA cells measured after 48 hrs by MTT assay. It counts as functional, cell-based. Conditions: +SA cell. An outline of the steps:
as §1

Data set [4] concerns LS-411N. Kind of data set: Potentiation of TRAIL-induced cytotoxicity against human LS411N cells assessed as reduction in cell growth at cytotoxic IC50 measured after 48 hrs by MTT assay. In kind it is functional, cell-based. The procedure, abridged: (§2)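 Viability read by MTT. Growth inhibition calculated as OD570 of untreated minus OD570 of treated cells; mean and SD.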
Data set [5] has as its system HepG2. As to the kind of experiment: Potentiation of TRAIL-induced cytotoxicity against human HepG2 cells assessed as reduction in cell growth at cytotoxic IC50 measured after 48 hrs by MTT assay. It counts as functional, cell-based. The procedure, abridged: as §2
Data set [6] relates to MCF7. Kind of data set: Potentiation of TRAIL-induced cytotoxicity against human MCF7 cells assessed as reduction in cell growth at cytotoxic IC50 measured after 48 hrs by MTT assay. In kind it is functional, cell-based. An outline of the steps: as §2
For data set [7], the system named is HepG2. Kind of data set: Cytotoxicity against human HepG2 cells measured after 48 hrs by MTT assay. Conditions: HepG2, 48 h. It counts as functional, cell-based. The procedure, abridged: as §1
For data set [8], the system named is A-431. Kind of data set: Cytotoxicity against human A431 cells measured after 48 hrs by MTT assay. It counts as functional, cell-based. Conditions: A-431, 48 h. The procedure, abridged:
as §1

For data set [9], the system named is HeLa. As to the kind of experiment: Potentiation of TRAIL-induced cytotoxicity against human HeLa cells assessed as reduction in cell growth at cytotoxic IC50 measured after 48 hrs by MTT assay. In kind it is functional, cell-based. The procedure, abridged: as §2
In data set [10] the test system is SW-620. As to the kind of experiment: Potentiation of TRAIL-induced cytotoxicity against human SW620 cells assessed as reduction in cell growth at cytotoxic IC50 measured after 48 hrs by MTT assay. It counts as functional, cell-based. An outline of the steps:
as §2

In data set [11] the test system is SW-620. As to the kind of experiment: Cytotoxicity against human SW620 cells measured after 48 hrs by MTT assay. Conditions: SW-620, 48 h. In kind it is functional, cell-based. The procedure, abridged: as §1
Data set [12] has as its system SW-620. As to the kind of experiment: Induction of apoptosis in human SW620 cells assessed as Bcl-xl protein level at 15 uM measured after 48 hrs by Western blot analysis relative to beta-actin (reference value: 1). In kind it is functional. Background: A western blot detects proteins with antibodies after separation by electrophoresis.
Data set [13] relates to SW-620. Kind of data set: Induction of apoptosis in human SW620 cells assessed as Bcl-xl protein level at 20 uM measured after 48 hrs by Western blot analysis relative to beta-actin (reference value: 1). In kind it is functional.
The test system of data set [14] is SW-620. Kind of data set: Toxicity in athymic mouse xenografted with human SW620 cells assessed as serum creatine kinase level at 100 mg/kg administered as injection every other day for 15 days measured post last dose by ELISA (reference value: 1.94 +/- 1.04 U/L). Conditions: in vivo, 360 h. For orientation: In xenograft studies the graft and the host belong to different species.

Data set [15] deals with SW-620. As to the kind of experiment: Antitumor activity against human SW620 cells xenografted in athymic mouse assessed as suppression of tumor growth at 100 mg/kg administered as injection every other day for 15 days measured during compound dosing. It counts as functional, organism-based. The procedure, abridged:
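SW620 colon carcinoma cells (3x10^6 per mouse) implanted subcutaneously in athymic mice. Randomised at 60-80 mm³ tumour size, n=6 per group. Dosed 100 mg/kg on alternate days for 15 days. Vehicle control received 200 μL 1% polyoxyethylated castor oil. Tumour measured in three diameters with a caliper to give volume.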

Data set [16] concerns SW-620. Kind of data set: Induction of apoptosis in human SW620 cells assessed as Bcl-xl protein level at 10 uM measured after 48 hrs by Western blot analysis relative to beta-actin (reference value: 1). It counts as functional.
The test system of data set [17] is SW-620. Kind of data set: Induction of apoptosis in human SW620 cells assessed as XIAP protein level at 10 uM measured after 48 hrs by Western blot analysis relative to beta-actin (reference value: 1). It counts as functional.
Data set [18] has as its system SW-620. As to the kind of experiment: Induction of apoptosis in human SW620 cells assessed as XIAP protein level at 20 uM measured after 48 hrs by Western blot analysis relative to beta-actin (reference value: 1). In kind it is functional.
Data set [19] has as its system SW-620. Kind of data set: Induction of apoptosis in human SW620 cells assessed as XIAP protein level at 15 uM measured after 48 hrs by Western blot analysis relative to beta-actin (reference value: 1). It counts as functional.
Data set [20] relates to SW-620. As to the kind of experiment: Induction of apoptosis in human SW620 cells assessed as morphological changes by measuring appearance of shining cells at cytotoxic IC50 measured after 8 to 24 hrs by Hoechst 33342 staining based fluorescence microscopic analysis. It counts as functional, cell-based.

The results in this text go back to ChEMBL document CHEMBL4316609, “Chemical synthesis and functional characterization of a new class of ceramide analogues as anti-cancer agents” (Bioorg Med Chem, 2019).

The source made the active and inactive calls. No cut-off for these calls is given here.

Consider `CCCCCCCCCCCCCCCCCCNC(=O)[C@@H](NC(=O)c1nccc2ccccc12)[C@@H](C)O`, for which the IC50 in data set [1] was 51.2 µM; in [2] it was 30.8 µM; in [3], 49.1 µM; in data set [7], 96.9 µM; in data set [8], 44.1 µM. For the same compound, the result in data set [4], in [5], in data set [6], in data set [9] and in [10] was Active.
On to `CCCCCCCCCCCCNC(=O)[C@@H](NC(=O)c1ccccc1)[C@@H](C)O`, for which the IC50 in data set [1] was 63.9 µM; in data set [2] it was 36.6 µM; in data set [3], 75.5 µM; in [11] it was 200 µM; in data set [8], 41.2 µM. Further, the result in data set [4], in [5], in data set [6], in data set [9] and in data set [10] was Active.
Consider `CCCCCCCCNC(=O)[C@@H](NC(=O)c1cc2ccccc2o1)[C@@H](C)O`, for which the half-maximal inhibitory concentration (IC50) in [1] came out at 66.5 µM; in [2], 47.2 µM; in data set [3] it was 40.8 µM; in data set [11] it was 200 µM; in data set [7] it was 81.3 µM; in data set [8], 52.7 µM. The result in data set [4], in data set [5], in data set [6], in data set [9] and in [10] was Active.
Turning to `CCCCCCCCCCCCCCNC(=O)[C@@H](N)[C@@H](C)O`, the 50% inhibitory concentration (IC50) came to 11 µM in [1]; 10.7 µM in data set [2]; 11 µM in [3]; 18.7 µM in [11]; 14.6 µM in data set [8]. The “fold change (FC)” value in data set [12] is 0.68; in data set [13], 0.34; in [16], 0.82; in data set [17], 1.22; in data set [18], 0.15; in data set [19] it was 1.29. Moreover, in data set [14], the Activity was 2.98 U/L. Besides, the outcome in [15] was Active.
Regarding `CCCCCCCCCCCCCCNC(=O)[C@@H](NC(=O)Cc1c[nH]c2ccccc12)[C@@H](C)O`, the IC50 in data set [1] worked out at 4.8 µM; in [2], 6.81 µM; in data set [3], 11.5 µM; in [11], 22 µM; in data set [7], 21.1 µM; in data set [8], 15.5 µM. Further, the “fold change (FC)” value in data set [12] is reported as 1.46; in data set [13], 0.47; in [16], 1.32; in data set [17], 1.03; in data set [18] it was 0.06; in data set [19] it was 0.86. For the same compound, the Activity in [14] was found to be 2.44 U/L. In addition, the outcome in data set [15] and in data set [20] was Active.
For `CCCCCCCCCCCCNC(=O)[C@@H](NC(=O)c1nccc2ccccc12)[C@@H](C)O`, the IC50 in data set [1] is 56.6 µM; in [2] it was 50.5 µM; in data set [3] it was 51.9 µM; in data set [11], 65.8 µM; in data set [7] it was 65.7 µM; in [8], 62.8 µM. The result in [4], in data set [5], in [6], in data set [9] and in [10] was Active.
With `CCCCCCCCCCCCCCNC(=O)[C@@H](NS(=O)(=O)c1ccc(C)cc1)[C@@H](C)O`, the 50% inhibitory concentration (IC50) in [1] came to 19.2 µM; in data set [2], 12.9 µM; in [3], 10.9 µM; in [11] it was 15.2 µM; in data set [7], 10.9 µM; in data set [8], 12 µM. Moreover, the “fold change (FC)” value in data set [12] amounted to 0.73; in [13], 0.67; in [16] it was 0.88; in data set [17] it was 1.06; in data set [18], 0.94; in data set [19], 1. Moreover, in data set [14], the Activity is on record as 2.32 U/L. For the same compound, the result in [15] and in [20] was Active.
Take `CCCCCCCCCCCCCCNC(=O)[C@@H](NC(=O)c1cc2ccccc2n1C)[C@@H](C)O`: the concentration for half-maximal inhibition (IC50) was found to be 26.5 µM in data set [1]; 25.7 µM in data set [2]; 25.7 µM in data set [3]; 21.5 µM in [11]; 34.5 µM in [7]; 13.7 µM in [8]. Also, the outcome in [20] was Active.
On to `CCCCCCCCCCCCNC(=O)[C@@H](NC(=O)c1ccco1)[C@@H](C)O`, for which the IC50 in data set [1] is 64.3 µM; in data set [2], 67.5 µM; in data set [3], 93.5 µM; in [11] it was 87.5 µM; in data set [8], 92.4 µM. Besides, the result in data set [4], in [5], in data set [6], in data set [9] and in data set [10] was Active.
With `CCCCCCCCCCCCCCNC(=O)[C@@H](NS(=O)(=O)c1ccc2ccccc2c1)[C@@H](C)O`, the IC50 in data set [1] turned out to be 11.1 µM; in data set [2] it was 12.2 µM; in data set [3], 10.2 µM; in [11], 9.36 µM; in data set [7] it was 11.4 µM; in [8] it was 19.6 µM. In addition, the “fold change (FC)” value is 1.08 in data set [12]; 0.55 in data set [13]; 1.05 in [16]; 1.21 in data set [17]; 0.93 in data set [18]; 1.14 in data set [19]. Moreover, the Activity in [14] worked out at 2.63 U/L. Moreover, the outcome in [15] and in data set [20] was Active.
Consider `CCCCCCCCNC(=O)[C@@H](NC(=O)c1cccs1)[C@@H](C)O`, for which the IC50 in data set [1] was found to be 91.9 µM; in [2], 72.5 µM; in data set [3], 60.9 µM; in data set [8] it was 32.1 µM. In addition, the outcome in data set [4], in [5], in data set [6], in data set [9] and in [10] was Active.
`C/C=C/C=C/C(=O)N[C@H](C(=O)NCCCCCCCC)[C@@H](C)O`: the IC50 was 40.4 µM in data set [3], 200 µM in data set [11] and 58.2 µM in data set [8]. Besides, the result in [4], in data set [5], in [6], in data set [9] and in [10] was Active.

Usually IC50 stands for the concentration at which inhibition is half-maximal. A higher IC50 goes with a need for much substance.
